ChEMBL document CHEMBL3875229, “Potent Antifungal Synergy of Phthalazinone and Isoquinolones with Azoles Against Candida albicans” (ACS Med Chem Lett, 2017)
One block for each molecule: values may come before it.

Experiments:
Candida albicans [1] = assay: microbe, parasite or virus in culture; conditions: HLY4123, 16 h
Candida albicans [2] = assay: Antifungal activity against Candida albicans HLY4123 after 16 hrs in presence of 0.05 ug/ml of fluconazole by ten fold serial dilution method; type: functional; conditions: HLY4123, 16 h
[3] = Antifungal activity against Candida albicans clinical isolate 2 in presence of fluconazole; type: functional
Outline: (§1)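 Dose-dependent broth microdilution against fluconazole-resistant clinical isolates. Analogue concentration was varied while fluconazole was held fixed at each isolate's own MIC50, measured separately for fluconazole alone. EC50 is given as arithmetic mean ± SD of three independent experiments.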

[4] = Antifungal activity against Candida albicans clinical isolate 8 in presence of fluconazole; type: functional
Outline: as §1

[5] = Antifungal activity against fluconazole-resistant Candida albicans clinical isolate 26 after 16 hrs in presence of 32 ug/ml fluconazole by broth microdilution assay; type: functional
Candida albicans [6] = assay: Antifungal activity against Candida albicans HLY4123 after 16 hrs in presence of 0.001 ug/ml of isavuconazole by ten fold serial dilution method; type: functional; conditions: HLY4123, 16 h
[7] = Antifungal activity against Candida albicans clinical isolate 45 after 16 hrs in presence of 0.5 ug/ml of isavuconazole by broth microdilution assay; type: functional
[8] = Antifungal activity against fluconazole-resistant Candida albicans clinical isolate 33 after 16 hrs in presence of 64 ug/ml fluconazole by broth microdilution assay; type: functional
Candida albicans [9] = assay: Antifungal activity against Candida albicans HLY4123 at 0.015 nM to […] after 16 hrs in presence of […] of fluconazole by checkerboard assay; type: functional
Outline: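 Analogue and fluconazole were combined in a checkerboard format against C. albicans HLY4123. Fractional inhibitory concentration indices were calculated, with 0.5 taken as the upper limit for pharmacological synergy.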

[10] = Antifungal activity against fluconazole-resistant Candida albicans clinical isolate 45 after 16 hrs in presence of 96 ug/ml fluconazole by broth microdilution assay; type: functional
[11] = Antifungal activity against fluconazole-resistant Candida albicans clinical isolate 17 after 16 hrs in presence of 12 ug/ml fluconazole by broth microdilution assay; type: functional
[12] = Antifungal activity against fluconazole-resistant Candida albicans clinical isolate 36 after 16 hrs in presence of 64 ug/ml fluconazole by broth microdilution assay; type: functional

SMILES: COc1ccc(-n2nc(C(=O)NCC(=O)NCCC3=CCCCC3)c3ccccc3c2=O)c(OC)c1
EC50 (Candida albicans [2]): 49 nM | EC50 (Candida albicans [1]): 15 nM | EC50 [3]: 470 nM | EC50 [4]: 220 nM

SMILES: COc1cc(Br)ccc1-n1nc(C(=O)NCC(=O)NCCC2=CCCCC2)c2ccccc2c1=O
EC50 (Candida albicans [2]): 7 nM | EC50 (Candida albicans [1]): 1 nM | EC50 [5]: 17 nM | EC50 (Candida albicans [6]): 4 nM | EC50 [7]: 13 nM | EC50 [8]: 72 nM | fractional inhibitory concentration index (FICI) (Candida albicans [9]): <0.12 | EC50 [10]: 65 nM | EC50 [11]: 39 nM | EC50 [12]: 20 nM

SMILES: COc1cc(Br)ccc1-n1cc(C(=O)NCC(=O)NCCc2ccccc2)c2ccccc2c1=O
EC50 (Candida albicans [1]): 20 nM

SMILES: COc1cc(Br)ccc1-n1cc(C(=O)NCC(=O)NCCC2=CCCCC2)c2sccc2c1=O
EC50 (Candida albicans [1]): 230 nM

SMILES: COc1cc(Br)ccc1-n1cc(C(=O)NCC(=O)NCCC2=CCCCC2)c2ccccc2c1=O
EC50 (Candida albicans [2]): 24 nM | EC50 (Candida albicans [1]): 3 nM | EC50 [5]: 11 nM | EC50 (Candida albicans [6]): 6 nM | EC50 [7]: 110 nM | EC50 [8]: 371 nM | fractional inhibitory concentration index (FICI) (Candida albicans [9]): <0.17 | EC50 [10]: 170 nM | EC50 [11]: 74 nM | EC50 [12]: 32 nM

SMILES: Cc1c(Cl)ccc2c1NC(=O)[C@@]21[C@H]2C(=O)N(c3ccccc3)C(=O)[C@H]2[C@H]2CN(C(=O)OCc3ccccc3)CCN21
EC50 (Candida albicans [1]): 0.3 nM

The next lines start with the values.

EC50 (Candida albicans [1]): > 100000 nM
SMILES: COc1cc(Br)ccc1-n1cc(C(=O)NCC(=O)NCCC2=CCCCC2)c2ccc(C#CCCCO)cc2c1=O

EC50 (Candida albicans [1]): > 10000 nM
SMILES: COc1cc(Br)ccc1-n1cc(C(=O)NCC(=O)NCCC2=CCCCC2)c2occc2c1=O

EC50 (Candida albicans [1]): 65 nM
SMILES: COc1cc(C)ccc1-n1cc(C(=O)NCC(=O)NCCC2=CCCCC2)c2ccccc2c1=O

EC50 (Candida albicans [1]): 23 nM
SMILES: COc1cc(Br)ccc1-n1cc(C(=O)N[C@@H](CCCCNC(=O)OCc2ccccc2Cl)C(=O)NCCC2=CCCCC2)c2ccccc2c1=O

EC50 (Candida albicans [1]): > 100000 nM
SMILES: COc1cc(C#CCCCO)ccc1-n1cc(C(=O)NCC(=O)NCCC2=CCCCC2)c2ccccc2c1=O

EC50 (Candida albicans [1]): 33 nM
SMILES: COc1ccc(-n2cc(C(=O)NCC(=O)NCCC3=CCCCC3)c3ccccc3c2=O)c(OC)c1

EC50 (Candida albicans [1]): 220 nM
SMILES: COc1cc(Br)ccc1-n1cc(C(=O)NCCc2ccccc2)c2ccccc2c1=O

EC50 (Candida albicans [1]): 3 nM
SMILES: COc1cc(Br)ccc1-n1cc(C(=O)NCC(=O)NCCC2=CCCCC2)c2ccc(Br)cc2c1=O
